Ecoli rRNA inh = reduced GFP signal of wild-type E. coli, primary screen, bacterial rRNA inhibitor project, GFP/RFP fluorescence, OD600, single point; E. coli WT GFP vs humanized-ribosome RFP mutants, 24 h; hits give low values; DMSO median 0, no signal -100; GFP signal change (wild-type ribosome), % (no concentration beside the values); 1.6% of 350,000 active;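 active means significant combined selectivity score with lowered wild-type GFP, culture density cut under 30%, mutant RFP and density less affected; inactive means any of these conditions unmet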
RAD52 inh = RAD52 DNA annealing inhibitors, primary screen, biochemical, FRET, single point, set 2 | inhibition, % at 18.7 µM | 0.46% of 360,000 active | recombinant RAD52 DNA annealing, FRET fluorescence | DNA repair protein RAD52 homolog (Homo sapiens), P43351;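 active means every replicate showing at least 50% inhibition; inconclusive means mean inhibition at least 50% but not in every replicate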
PglD inh = C. jejuni PglD acetyltransferase inhibitors, primary screen, biochemical, DTNB colorimetric, single point. UDP-N-acetylbacillosamine N-acetyltransferase PglD (Campylobacter jejuni). purified PglD enzyme, DTNB colorimetric CoA detection. inhibition, % at 12.5 µM. 0.098% of 360,000 active. AID 602405, 2012; in the data active means inhibition above about 16%, passing the limit was not always enough; inconclusive means no clear call, values can overlap the other calls
E-selectin induc = E-selectin induction in HUVECs, primary screen, imaging, HUVEC, immunofluorescence imaging, single point | AID 686992, 2013 | activation, % at 7.58 µM | normalized: neutral wells 0, TNF-alpha wells 100 | P16581 | 0.37% of 260,000 active;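 active means mean E-selectin-positive cell signal at least 10% of the positive control, reached in at least 60% of replicates, without over 20% cell loss; inconclusive means no rule given, readout overlaps actives, possibly toxicity-flagged; inactive means the rest, including those meeting only one limit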
Target sequence (P16581 whole entry, looked up): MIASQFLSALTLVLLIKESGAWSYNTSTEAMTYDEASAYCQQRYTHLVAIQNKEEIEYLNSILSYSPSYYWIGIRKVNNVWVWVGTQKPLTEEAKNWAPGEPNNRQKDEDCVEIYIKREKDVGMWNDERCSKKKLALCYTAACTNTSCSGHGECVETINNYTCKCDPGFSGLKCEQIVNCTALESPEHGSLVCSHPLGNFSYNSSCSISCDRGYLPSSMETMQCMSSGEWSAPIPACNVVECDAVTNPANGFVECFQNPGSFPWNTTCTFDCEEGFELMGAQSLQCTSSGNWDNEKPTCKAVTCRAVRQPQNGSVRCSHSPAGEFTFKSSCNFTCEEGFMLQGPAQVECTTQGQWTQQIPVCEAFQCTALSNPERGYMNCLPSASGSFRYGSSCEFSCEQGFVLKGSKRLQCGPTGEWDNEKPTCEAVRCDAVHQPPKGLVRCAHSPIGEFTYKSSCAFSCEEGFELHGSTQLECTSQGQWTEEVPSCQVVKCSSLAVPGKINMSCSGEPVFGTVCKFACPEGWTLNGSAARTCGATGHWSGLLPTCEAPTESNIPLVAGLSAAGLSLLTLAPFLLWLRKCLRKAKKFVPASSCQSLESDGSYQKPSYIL
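Read-out: % PE-positive cells | Test system: HUVEC | Doses: One compound dose added by pin transfer | Buffer or medium: EGM-2 over gelatin coat | Signal: Immunofluorescence imaging | Benchmarks: TNF-alpha, DMSO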
XiGFP reactiv = activators of inactive X chromosome reactivation, primary screen, imaging, XiGFP fibroblasts, GFP high-content imaging, set 2; AID 743238, 2013; activation, % at 7.58 µM; XiGFP mouse fibroblasts, % GFP-positive cells imaging, 3 d; cells co-treated with 5-aza-dC sensitizer; scaled so ellipticine positive control = 100%; 0.055% of 360,000 active;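 active means mean normalized replicate activation at least 10% and every replicate at or above 10%; inconclusive means only one of the two criteria met; inactive means mean below 10% and not all replicates reach 10%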;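 further: 0% = median of on-plate neutral control wells and 100% = ellipticine 6 µM median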
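Assay system – SV40-immortalized XiGFP fibroblast cells, line 68-5-11 · Buffer or medium – DMEM supplemented with 5-aza-dC as sensitizing agent · Dosing – one concentration, pinned · Benchmarks – positive control ellipticine, 6 µM final · Times – 3 days compound exposure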
RAD54 branch = inhibitors of human RAD54 branch migration, primary screen, biochemical, fluorescence, single point | inhibition, % at 10.4 µM | RAD54 Holliday junction branch migration, FAM/BHQ fluorescence | AID 602329, 2012 | DNA repair and recombination protein RAD54-like (Homo sapiens), Q92698 | 0.14% of 360,000 active;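 active means mean normalized replicate activity at least 40 and at least half of replicates scoring 40 or more; inconclusive means only one of the two criteria met; inactive means mean below 40 and under half of replicates reaching 40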;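 further: 0% = median of neutral control wells and 100% = median of positive control wells; inhibitors cause a drop in the FAM fluorescence signal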
HepG2 tox = cytotoxicity in HepG2 cells, dose response, cytotoxicity control, cell-based, CellTiter-Glo luminescence, cherry-pick, set 4; shares compounds with Ecoli rRNA inh; HepG2 viability, ATP luminescence, 72 h; activity change, negative = cytotoxicity, unspecified at 26 µM; 30 tested, under 10 active;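 active means compounds whose fitted half-maximal signal-loss concentration is at most twice their highest valid dose; inconclusive means flat curve with 30 to 70% signal loss, or poor fit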
AID977621 = growth inhibition of wild-type GFP E. coli, dose response, H69 mutant RFP, cherry-pick; shares compounds with Ecoli rRNA inh; E. coli wild-type GFP strain growth, fluorescence, 24 h; activity change, negative = inhibition at 50 µM; 1,900 tested, under 10 active; AID 977621, 2014;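 active means Wild-type ribosome reporter drop at least double the humanized mutant ribosome reporter drop, growth loss under a set limit; inconclusive means no clear call, values can overlap the other calls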;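 further: wild-type GFP and H69 mutant RFP strains grown together 50/50 in each well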
AID977628 = E. coli growth inhibition, wild-type GFP versus h24 humanized RFP strain, dose response, h24 mutant RFP vs wild-type GFP, cherry-pick. 1,900 tested, under 10 active. activity change, negative = inhibition at 50 µM. E. coli WT GFP strain growth, fluorescence, 24 h. shares compounds with Ecoli rRNA inh;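 active means compound lowering the normal-ribosome reporter at least twice as much as the humanized-ribosome reporter, growth loss under a set limit; inconclusive means no clear call, values can overlap the other calls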;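 further: wild-type GFP and h24 humanized RFP strains co-cultured 1 to 1 per well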
* marks the source's active call; other numbers are inactive results; ? = inconclusive; nt = no result given; ! = not active in a repeat. Hits are enriched below; roughly 2% of the tested compounds scored in any of these assays.

SMILES | Ecoli rRNA inh | RAD52 inh | PglD inh | E-selectin induc | XiGFP reactiv | RAD54 branch | AID977621 | AID977628 | others
CCOc1ccc2nc(SCC(=O)Nc3nonc3C)[nH]c2c1 | -20.4* | -25.4 | nt | 4.7 | 0.0 | nt | -15.4 | -9.98
CCCC(=O)N1CC2(C1)CN(S(C)(=O)=O)[C@@H](CO)c1c2c2ccc(OC)cc2n1C | 3.7 | 4.5 | nt | 0.1 | -0.1 | nt | nt | nt
CN(C(=O)COC(=O)CSc1ccc(C(N)=O)cc1[N+](=O)[O-])C1CCCCC1 | -16.2* | -3.4 | 0.3 | 1.4 | 0.0 | 0.3 | -9.95 | 4.11
COc1ccc(NC(=O)c2cccnc2SC)cc1S(=O)(=O)N1CCCCC1 | -25.4* | 0.3 | nt | 1.6 | 0.3 | nt | ? | nt
Cc1noc(C)c1NC(=O)Nc1ccc2c(c1)C(=O)N([C@@H](C)CO)C[C@H](C)[C@H](CN(C)C(=O)Nc1ccc3c(c1)OCO3)OCCCC[C@H](C)O2 | 2.2 | -4.3 | 2.1 | 0.2 | 0.2 | -1.1 | nt | ?
O=S1(=O)N[C@H](c2ccccc2)COc2cc(Br)ccc21 | -36.5 | -11.1 | nt | nt | 0.0 | nt | nt | nt
CC(C)(C)N(Cc1ccccc1)C(=O)COC(=O)Cn1cnc2ccccc2c1=O | -31.7* | -8.1 | nt | -0.2 | 0.4 | nt | -1.19 | -2.88
Cc1noc(C)c1NC(=O)Nc1ccc2c(c1)C(=O)N([C@@H](C)CO)C[C@@H](C)[C@H](CN(C)C(=O)Nc1ccc3c(c1)OCO3)OCCCC[C@@H](C)O2 | 0.9 | 14.9 | 3.4 | 0.1 | 0.4 | -2.1 | ? | 13.3
O=C(O)c1cc(-c2cccs2)nn1-c1cccc(Cl)c1 | -33.1* | -18.6 | nt | -0.6 | -0.1 | 3.5 | -8.64 | ?
O=C(Nc1cccc(Br)c1)c1ccc(CN2CCc3ccccc3C2)cc1 | 2.6 | -14.8 | 0.7 | 0.4 | 0.0 | -7.4 | nt | nt
O=C(c1ccc(F)cc1)N1CC(=O)N2[C@H](CO)[C@H](c3ccc(-c4cccnc4)cc3)[C@@H]2C1 | 4.0 | 6.4 | nt | -0.3 | 0.0 | nt | nt | nt
COC(=O)C1=C(C)N(Cc2ccccc2C(F)(F)F)C(=NCc2ccc(OC)cc2)NC1c1ccc(F)cc1 (stereo unspecified) | -41.9 | -22.8 | nt | -0.2 | -0.1 | nt | nt | nt
Cc1noc(C)c1NC(=O)Nc1ccc2c(c1)C(=O)N([C@H](C)CO)C[C@H](C)[C@H](CN(C)C(=O)Nc1ccc3c(c1)OCO3)OCCCC[C@H](C)O2 | 0.4 | 3.9 | -0.5 | -0.1 | 0.3 | -5.8 | -1.39 | 12.3
C[C@H](CO)N1C[C@H](C)[C@H](CN(C)C(=O)c2ccc(N3CCN(C)CC3)cc2)OCc2cn(nn2)CCCC1=O | 0.9 | nt | nt | -0.4 | 0.3 | nt | nt | nt
CC(C)N1CCc2c(sc(NC(=O)c3ccco3)c2C(N)=O)C1 | 14.3 | -39.7 | -0.1 | -0.8 | 0.2 | 30.5 | nt | nt
O=C1c2ccccc2C(c2nnnn2Cc2ccccc2)N1Cc1cccc(F)c1 (stereo unspecified) | -23.1*! | -7.0 | nt | 4.5 | 0.1 | nt | -4.92 | -5.37
CCn1c(-c2ccccc2Cl)nn(CC(=O)Nc2ccccc2OC)c1=S | -20.9* | -6.6 | 5.5 | nt | nt | 13.2 | -16.4 | nt
COc1ccccc1C1CCN(Cc2cccc([N+](=O)[O-])c2)CC1 | -24.4* | -2.8 | nt | nt | -0.1 | nt | nt | ?
CCOC(=O)c1c(C)nsc1NCc1ccccc1 | -28.9* | -11.1 | nt | nt | -0.1 | nt | -24.1 | nt

Screening results: PubChem, Broad Institute
